Laboratory results taken from ChEMBL document CHEMBL1121891, “Structure--activity relationship in cinnamamides. 3. Synthesis and anticonvulsant activity evaluation of some derivatives of (E)- and (Z)-m-(trifluoromethyl)cinnamamide” (J Med Chem, 1981).
Active and inactive are the calls of the source. The rule behind the calls is not given here.

Key:
[1] = Lethal dose after peroral administration; assay type: toxicity, organism-based; conditions: mouse, in vivo, po
[2] = system: Mus musculus; test: Compound was evaluated for loss of righting reflex after peroral administration; assay type: functional
How it was run: (§1)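 Irwin observational test in fasted male albino mice given oral suspensions in 0.5% methocel by gavage. Doses were 25, 50, 100, 200, 400 and 800 mg/kg, with signs checked up to 6 h. The value is the dose giving 50% of maximal effect, interpolated graphically from the log dose/peak effect curve.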

[3] = system: Mus musculus; test: Compound was evaluated for anticonvulsant activity in mouse after peroral administration.; assay type: functional; conditions: po
How it was run: (§2)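 Male albino mice (Icem-CET, SPF Caw), 17–22 g, fasted 9 h; compounds suspended in 0.5% methocel and given by gavage at 0.2 mL/10 g. Antagonism of pentylenetetrazole seizures was scored in groups of 20 per dose, at four or five doses per compound. ED50 was derived by probit analysis with p = 0.05 fiducial limits. Inactives were tested at a single screening dose.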

[4] = system: Mus musculus; test: Compound was evaluated for positional passivity after peroral administration; assay type: functional; how it was run: as §1
[5] = system: Mus musculus; test: Locomotor activity reduction after peroral administration; assay type: functional; how it was run: as §1
[6] = system: Mus musculus; test: Compound was evaluated for anticonvulsant activity in mouse after peroral administration; IA is inactive at screening dose; assay type: functional, organism-based; how it was run: as §2
[7] = system: Mus musculus; test: Compound was evaluated for minimum effective dose of clonic-type convulsions after peroral administration; E denotes absent from 25-800 mg/Kg; assay type: functional, organism-based
How it was run: (§3)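 Fasted male albino mice received oral suspensions in 0.5% methocel by gavage at 25–800 mg/kg during Irwin-type behavioral observation, followed up to 6 h. The value is the minimum effective dose producing clonic-type convulsions.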

[8] = system: Mus musculus; test: Compound was evaluated for tremors after peroral administration; E denotes absent from 25-800 mg/Kg; assay type: functional, organism-based; how it was run: as §1
[9] = system: Mus musculus; test: Compound was evaluated for positional passivity after peroral administration; H denotes absent from 25-800 mg/Kg; assay type: functional, organism-based; how it was run: as §1
[10] = system: Mus musculus; test: Compound was evaluated for positional passivity after peroral administration; E denotes absent from 25-800 mg/Kg; assay type: functional, organism-based; how it was run: as §1
[11] = system: Mus musculus; test: Compound was evaluated for anticonvulsant activity in mouse after peroral administration; Not checked; assay type: functional, organism-based
[12] = system: Mus musculus; test: Compound was evaluated for tremors after peroral administration; assay type: functional; how it was run: as §1
[13] = system: Mus musculus; test: Compound was evaluated for anticonvulsant activity in mouse after peroral administration; IA is Inactive at the screening dose; assay type: functional, organism-based; how it was run: as §2
[14] = system: Mus musculus; test: Compound was evaluated for anticonvulsant activity in mouse after peroral administration; inactive at screening dose 100 mg/kg; assay type: functional, organism-based; parameters: dose 100 mg/kg; how it was run: as §2
[15] = system: Mus musculus; test: Compound was evaluated for minimum effective dose of clonic-type convulsions after peroral administration; assay type: functional; conditions: po, read-out: MED; how it was run: as §3

Structure (SMILES)	LD50 [1] [mg/kg]	Reflex [2] [mg/kg]	ED50 [3] [mg/kg]	Passivity [4] [mg/kg]	Locomotor activity [5] [mg/kg]	other results
C/C(C(=O)NC1CC1)=C(/C)c1ccccc1	500	150	55.9	250	100	
C/C(C(N)=O)=C(/C)c1ccc(Cl)cc1	550	150	20.9	300	200	
C/C(C(N)=O)=C(\C)c1ccccc1	> 800			800	400	ED50 [6]: inactive; MED [7]: Absent; Tremors [8]: Absent
O=C1NC(=O)C(c2ccccc2)(c2ccccc2)N1 [PHENYTOIN]		250	9.11		150	Passivity [9]: inactive
C#CCNC(=O)/C(C)=C(\C)c1cccc(C(F)(F)F)c1	170	110	25.1	180	80	
C/C(C(=O)NC1CC1)=C(\C)c1cccc(C(F)(F)F)c1	> 800		65.5		800	Passivity [10]: Absent; MED [7]: Absent; Tremors [8]: Absent
C=CCNC(=O)/C(C)=C(\C)c1ccccc1		250	67	300	130	
C/C(C(=O)NC1CC1)=C(/C)c1ccc(Cl)cc1	300	150	11.4	>800	350	
O=C(/C=C/c1cccc(C(F)(F)F)c1)NC1CC1	700	100	9.6	400	100	
C#CCNC(=O)/C(C)=C(\C)c1ccc(Cl)cc1		200	10.6	400	60	
C=CCNC(=O)/C(C)=C/c1ccccc1	600	150	53.8	280	200	
C/C(C(=O)NC1CC1)=C(\C)c1ccc(Br)cc1	600		52.4	450	300	MED [7]: Absent; Tremors [8]: Absent
C/C(C(=O)NC1CC1)=C(/C)c1cccc(C(F)(F)F)c1	140	100	17.4	180	80	
C=CCNC(=O)/C(C)=C(\C)c1cccc(C(F)(F)F)c1	400	140		350	150	ED50 [11]: Not checked
C/C(C(N)=O)=C(\C)c1cccc(C(F)(F)F)c1	600		32.2	250	180	MED [7]: Absent; Tremors [8]: Absent
C/C(C(=O)NC1CC1)=C(\C)c1ccc(Cl)cc1			36.3		170	Reflex [12]: 600 mg/kg; Passivity [10]: Absent; MED [7]: Absent
C=CCNC(=O)/C=C/c1ccccc1	300	150	52.4	280	150	
C/C(C(N)=O)=C(/C)c1cccc(C(F)(F)F)c1	200	25		85	100	ED50 [13]: inactive
C/C(=C\c1cccc(C(F)(F)F)c1)C(=O)NC1CC1	700	150	24.1	400	120	
C/C(C(=O)NC1CC1)=C(\C)c1ccccc1	600				400	Reflex [12]: 300 mg/kg; Passivity [10]: Absent; ED50 [14]: inactive; minimal effective dose [15]: 400 mg/kg
C=CCNC(=O)/C(C)=C(\C)c1ccc(Cl)cc1	300	70	18.6	90	70	
C/C(=C\c1cccc(C(F)(F)F)c1)C(N)=O	800	150	22.4	250	50	
CCC1(c2ccccc2)C(=O)N=C([O-])NC1=O.[Na+] (stereo unspecified) [PHENOBARBITAL SODIUM]		110	6.1	180	180	
NC(=O)/C=C/c1cccc(C(F)(F)F)c1	600	70	23.2	200	70	
C=CCNC(=O)/C=C(\C)c1ccccc1	450	150	65.8	250	150	
